Among the data in ChEMBL document CHEMBL4814064, “Azetidinimines as a novel series of non-covalent broad-spectrum inhibitors of β-lactamases with submicromolar activities against carbapenemases KPC-2 (class A), NDM-1 (class B) and OXA-48 (class D)” (Eur J Med Chem, 2021) are IC50, inhibition and Ki values, retold here.

Where only a bound is given, the exact number is not on record here.

Experiment [1] can be described thus: Inhibition of NDM-1 (unknown origin) expressed in Escherichia coli BL21 (DE3) incubated for 3 mins by spectrophotometric analysis. Further details: species or system Bacteria; call rule not given here. In a few lines: (§1)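 NDM-1 (1 nM, His-tagged, expressed in E. coli BL21(DE3) with 1 mM IPTG for 3 h at 37 °C, purified, kept with 50 µM ZnSO4). Run in 100 mM phosphate pH 7 with 50 µM ZnSO4, 3 min enzyme–inhibitor preincubation, then 100 µM imipenem. Initial rates at 297 nm over 600 s, 25 °C. Triplicate seven-point IC50 converted to Ki (Cheng–Prusoff); percent inhibition at 10 µM.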

Experiment [2] has as its system Bacteria. Put plainly: Inhibition of NDM-1 (unknown origin) expressed in Escherichia coli BL21 (DE3) at 10 uM incubated for 3 mins by spectrophotometric analysis relative to control. In a few lines: as §1
For experiment [3], the target named is Class A carbapenemase KPC-2 (Escherichia coli, UniProt A8DS27). The experiment in a line: Inhibition of KPC-2 (unknown origin) expressed in Escherichia coli BL21 (DE3) incubated for 3 mins by spectrophotometric analysis. In a few lines: (§2)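 Preincubated 3 min with inhibitor in 100 mM phosphate pH 7. Imipenem 100 µM; hydrolysis followed at 297 nm for 600 s at 25 °C. IC50 from seven concentrations in triplicate; Ki by Cheng–Prusoff. Percent inhibition read at 10 µM.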

For experiment [4], the system named is Bacteria. Put plainly: Inhibition of OXA-48 (unknown origin) expressed in Escherichia coli BL21 (DE3) at 10 uM incubated for 3 mins by spectrophotometric analysis relative to control. The method in brief:
(§3)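 OXA-48 at 5.8 nM (His-tagged, expressed in BL21(DE3), purified in K2SO4 buffers) in 100 mM phosphate pH 7 plus 50 mM NaHCO3. Inhibitor preincubated 3 min; substrate 100 µM imipenem; initial velocities at 297 nm, 600 s, 25 °C. Seven inhibitor concentrations in triplicate give IC50, converted to Ki by Cheng–Prusoff; percent inhibition at 10 µM.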

Experiment [5] concerns the target Class A carbapenemase KPC-2 (Escherichia coli) (UniProt A8DS27). Put plainly: Inhibition of KPC-2 (unknown origin) expressed in Escherichia coli BL21 (DE3) at 10 uM incubated for 3 mins by spectrophotometric analysis relative to control. In a few lines: as §2
Experiment [6] is described as follows: Inhibition of OXA-48 (unknown origin) expressed in Escherichia coli BL21 (DE3) incubated for 3 mins by spectrophotometric analysis. Further details: species or system Bacteria. The method in brief: as §3

`COc1ccc(N2/C(=N/c3ccccc3)C[C@@H]2c2ccccc2)cc1`: in experiment [1], the IC50 was under 5 µM. In experiment [2], this compound registered an inhibition of 95%.

`COc1ccc(N2/C(=N/c3ccccc3)C[C@H]2c2ccccc2)cc1` displayed a 50% inhibitory concentration (IC50) in experiment [1] of under 5 µM. The same compound yielded an inhibition in experiment [2] of 95%.

On to `COc1ccc(N2/C(=N/c3ccc(Cl)cc3)CC2c2ccc(Cl)cc2)cc1` (racemic), for which the Ki in experiment [1] (read-out: Ki) stood at 240 nM; in experiment [3] (read-out: Ki), 1930 nM. For the same compound, the inhibition in experiment [2] was over 50%; in experiment [4] it was 27%; in experiment [5], over 50%.

`OCc1ccc(N2/C(=N/c3ccc(I)cc3)CC2c2ccc(Cl)cc2Cl)cc1` (racemic): the Ki in experiment [1] (read-out: Ki) is 1300 nM; in experiment [6] it was “Not Active”; in experiment [3] (read-out: Ki), 3890 nM. The inhibition in experiment [2] and in experiment [5] was over 50% in each case.

Take `COc1cccc(N2/C(=N/c3ccccc3)CC2c2ccccc2)c1` (racemic): the Ki in experiment [1] (read-out: Ki) came to 650 nM; in experiment [3] (read-out: Ki), 3600 nM. Besides, the inhibition in experiment [2] is over 50%; in experiment [4], 28%; in experiment [5], over 50%.

Regarding `Ic1ccc(N2/C(=N/c3ccccc3)CC2c2ccccc2)cc1` (racemic), the Ki in experiment [1] (read-out: Ki) turned out to be 1900 nM. Further, in experiment [2], the inhibition was over 50%.

For `c1ccc(/N=C2\CC(c3ccccc3)N2c2ccc3c(c2)OCCO3)cc1` (racemic), the inhibition constant Ki in experiment [1] (read-out: Ki) was 730 nM; in experiment [3] (read-out: Ki), 3600 nM. Also, the inhibition in experiment [2] is over 50%; in experiment [4], 37%; in experiment [5] it was over 50%.

For `c1ccc(/N=C2\CC(c3ccccc3)N2c2ccc3c(c2)OCO3)cc1` (racemic), the Ki in experiment [1] (read-out: Ki) is 2390 nM; in experiment [6], “Not Active”; in experiment [3], “Not Active”. The compound also came in with an inhibition in experiment [2] of over 50%.

Consider `COc1ccc(/N=C2\CC(c3ccc(Cl)cc3)N2c2ccc(OC)cc2)cc1` (racemic), for which the Ki in experiment [1] (read-out: Ki) was 860 nM; in experiment [3] it was “Not Active”. In addition, the figures for the inhibition in experiment [2] and in experiment [4] were over 50% and 31%, respectively.

Consider `COc1cc(N2/C(=N/c3ccccc3)CC2c2ccccc2)cc(OC)c1OC` (racemic), for which the Ki entry in experiment [1], in experiment [6] and in experiment [3] was “Not Active” each time.

On to `O=C(O)c1ccc(N2/C(=N/c3ccc(I)cc3)CC2c2ccc(Cl)cc2Cl)cc1` (racemic), for which the Ki was 35 nM in experiment [1] (read-out: Ki), “Not Active” in experiment [6] and 4150 nM in experiment [3] (read-out: Ki). Besides, the inhibition in experiment [2] and in experiment [5] was over 50% each time.

Take `COc1ccc(N2/C(=N/c3ccc(C(F)(F)F)cc3)CC2c2ccc(Cl)cc2Cl)cc1` (racemic): the Ki is 370 nM in experiment [1] (read-out: Ki), 640 nM in experiment [6] (read-out: Ki) and 6040 nM in experiment [3] (read-out: Ki). Besides, the inhibition in experiment [2], in experiment [4] and in experiment [5] was over 50% each time.

On to `COc1ccc(N2/C(=N/c3ccccc3)CC2c2ccc(F)cc2)cc1` (racemic), for which the Ki entry in experiment [1] and in experiment [3] was “Not Active” in each case.

Take `Oc1ccc(N2/C(=N/c3ccccc3)CC2c2ccccc2)cc1` (racemic): the Ki in experiment [1] (read-out: Ki) worked out at 360 nM. Further, the inhibition in experiment [2] was over 50%; in experiment [4], 26%; in experiment [5], 45%.

`COc1ccc(N2/C(=N/c3ccc(Br)cc3)CC2c2ccc(Cl)cc2)cc1` (racemic): the Ki came out at 300 nM in experiment [1] (read-out: Ki), 840 nM in experiment [6] (read-out: Ki) and 1550 nM in experiment [3] (read-out: Ki). For the same compound, the inhibition in experiment [2], in experiment [4] and in experiment [5] was over 50% each time.

For the compound `COc1ccc(N2/C(=N/c3ccccc3)CC2c2ccccc2)cc1` (racemic), the values for the Ki in experiment [1] (read-out: Ki), in experiment [6] and in experiment [3] (read-out: Ki) were 1000 nM, “Not Active” and 3600 nM, respectively. For the same compound, the inhibition in experiment [2] was 90%; in experiment [5], over 50%.

With `COc1ccc(N2/C(=N/c3ccc(I)cc3)CC2c2cc(Cl)cc(Cl)c2)cc1` (racemic), the figures for the Ki in experiment [1] (read-out: Ki) and in experiment [6] (read-out: Ki) were 2040 nM and 530 nM, respectively. In addition, the inhibition in experiment [2] was over 50%; in experiment [4], over 50%; in experiment [5], 42%.

Take `CSc1ccc(N2/C(=N/c3ccccc3)CC2c2ccccc2)cc1` (racemic): the Ki in experiment [1] (read-out: Ki) is under 500 nM; in experiment [6], “Not Active”. The inhibition in experiment [2] was over 50%; in experiment [5], 50%.

`CCOc1ccc(N2/C(=N/c3ccc(Cl)cc3)CC2c2ccc3ccccc3c2)cc1` (racemic): the Ki in experiment [1] (read-out: Ki) worked out at 270 nM; in experiment [3] (read-out: Ki), 1960 nM. Moreover, the inhibition was over 50% in experiment [2], 30% in experiment [4] and over 50% in experiment [5].

Turning to `COc1ccc(N2/C(=N/c3ccccc3)CC2c2ccc3ccccc3c2)cc1` (racemic), the Ki in experiment [1] (read-out: Ki) came to 1000 nM; in experiment [6] (read-out: Ki) it was 1300 nM; in experiment [3] (read-out: Ki) it was 2200 nM. The inhibition in experiment [2], in experiment [4] and in experiment [5] was over 50% each time.

As for `CCOc1ccc(N2/C(=N/c3ccccc3)CC2c2ccccc2)cc1` (racemic), the inhibition constant Ki in experiment [1] (read-out: Ki) stood at 1000 nM; in experiment [3] (read-out: Ki) it was 1400 nM. Moreover, the values for the inhibition in experiment [2], in experiment [4] and in experiment [5] were over 50%, 45% and over 50%, respectively.

On to `CCOc1ccc(N2/C(=N/c3ccccc3)CC2c2ccc3ccccc3c2)cc1` (racemic), for which, in experiment [1] (read-out: Ki), the Ki came to 2400 nM. In experiment [2], this compound came in with an inhibition of over 50%.

With `c1ccc(/N=C2\CC(c3ccccc3)N2c2ccccc2)cc1` (racemic), the Ki amounted to 4620 nM in experiment [1] (read-out: Ki), 800 nM in experiment [6] (read-out: Ki) and 2410 nM in experiment [3] (read-out: Ki). The inhibition in experiment [2], in experiment [4] and in experiment [5] was over 50% each time.

Take `COc1ccc(N2/C(=N/c3ccc(C(F)(F)F)cc3)CC2c2ccc(Cl)cc2)cc1` (racemic): the Ki was 320 nM in experiment [1] (read-out: Ki) and 2360 nM in experiment [3] (read-out: Ki). Also, the values for the inhibition in experiment [2], in experiment [4] and in experiment [5] were over 50%, 32% and over 50%, respectively.

On to `c1ccc(COc2ccc(N3/C(=N/c4ccccc4)CC3c3ccccc3)cc2)cc1` (racemic), for which the Ki is 200 nM in experiment [1] (read-out: Ki) and 1150 nM in experiment [3] (read-out: Ki). The inhibition was over 50% in experiment [2], 31% in experiment [4] and over 50% in experiment [5].

As for `COc1ccc(C2C/C(=N\c3ccccc3)N2c2ccc(OC)cc2)cc1` (racemic), the results for the Ki in experiment [1] (read-out: Ki), in experiment [6] and in experiment [3] were 2400 nM, “Not Active” and “Not Active”, respectively. For the same compound, the inhibition in experiment [2] was over 50%.

Regarding `COc1ccc(N2/C(=N/c3ccccc3)CC2c2cc(Cl)cc(Cl)c2)cc1` (racemic), the figures for the inhibition constant Ki in experiment [1] (read-out: Ki) and in experiment [3] (read-out: Ki) were 1000 nM and 1400 nM, respectively. Besides, the inhibition is over 50% in experiment [2], 20% in experiment [4] and over 50% in experiment [5].

In the case of `COc1ccc(N2/C(=N/c3ccccc3)CC2c2cccnc2)cc1` (racemic), the Ki result in experiment [1], in experiment [6] and in experiment [3] was “Not Active” in each case.

On to `COc1ccc(N2/C(=N/c3ccc(Br)cc3)CC2c2ccc(Cl)cc2Cl)cc1` (racemic), for which the Ki in experiment [1] (read-out: Ki) worked out at 580 nM. Also, the inhibition in experiment [2] is over 50%; in experiment [4], 46%; in experiment [5], 30%.

Take `COc1ccc(N2/C(=N/c3ccccc3)CC2c2ccccc2)cc1OC` (racemic): the inhibitory constant (Ki) was 2400 nM in experiment [1] (read-out: Ki), “Not Active” in experiment [6] and “Not Active” in experiment [3]. For the same compound, in experiment [2], the inhibition is over 50%.

Consider `COc1ccc(N2/C(=N/c3ccccc3)CC2c2ccc(Cl)cc2)cc1` (racemic), for which the values for the Ki in experiment [1] (read-out: Ki), in experiment [6] and in experiment [3] were 1000 nM, “Not Active” and “Not Active”, respectively. The compound further registered an inhibition in experiment [2] of over 50%.

Turning to `COc1ccc(N2/C(=N/c3ccc(I)cc3)CC2c2ccc(Cl)cc2)cc1` (racemic), the Ki in experiment [1] (read-out: Ki) amounted to 330 nM; in experiment [6] (read-out: Ki), 830 nM; in experiment [3] (read-out: Ki), 1770 nM. In addition, the inhibition in experiment [2], in experiment [4] and in experiment [5] was over 50% in each case.

For the compound `COc1ccc(N2/C(=N/c3ccc(Cl)cc3)CC2c2ccc3ccccc3c2)cc1` (racemic), the figures for the Ki in experiment [1] (read-out: Ki) and in experiment [3] (read-out: Ki) were 730 nM and 3940 nM, respectively. Besides, the results for the inhibition in experiment [2], in experiment [4] and in experiment [5] were over 50%, 18% and over 50%, respectively.

In the case of `COc1ccc(N2/C(=N/c3ccccc3)CC2c2ccc(I)cc2)cc1` (racemic), the results for the Ki in experiment [1] (read-out: Ki) and in experiment [3] (read-out: Ki) were 490 nM and 730 nM, respectively. In addition, the inhibition in experiment [2] was over 50%; in experiment [4], 33%; in experiment [5], over 50%.
